What was measured:
[1] = biological target: Kappa-type opioid receptor (Homo sapiens) (UniProt P41145); assay: Inhibition of kappa opioid receptor (unknown origin) at 10 uM relative to control
[2] = biological target: T1, Alpha-2B adrenergic receptor (Homo sapiens) (UniProt P18089); assay: Inhibition of adrenergic alpha-2B receptor (unknown origin) at 10 uM relative to control
T1 sequence (whole entry): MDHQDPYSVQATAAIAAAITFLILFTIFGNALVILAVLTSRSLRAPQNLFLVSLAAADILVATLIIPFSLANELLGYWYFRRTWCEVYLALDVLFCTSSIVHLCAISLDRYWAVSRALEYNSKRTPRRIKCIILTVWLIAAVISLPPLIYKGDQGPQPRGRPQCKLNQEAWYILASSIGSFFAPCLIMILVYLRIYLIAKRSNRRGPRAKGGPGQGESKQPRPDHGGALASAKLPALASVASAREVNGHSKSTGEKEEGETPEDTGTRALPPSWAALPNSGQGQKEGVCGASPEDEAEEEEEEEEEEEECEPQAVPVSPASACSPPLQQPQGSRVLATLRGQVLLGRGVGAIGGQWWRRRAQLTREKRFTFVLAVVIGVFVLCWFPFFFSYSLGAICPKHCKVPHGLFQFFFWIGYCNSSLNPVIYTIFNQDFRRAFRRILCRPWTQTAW

[3] = biological target: T2, Alpha-2A adrenergic receptor (Homo sapiens) (UniProt P08913); assay: Inhibition of adrenergic alpha-2A receptor (unknown origin) at 10 uM relative to control
T2 sequence (whole entry): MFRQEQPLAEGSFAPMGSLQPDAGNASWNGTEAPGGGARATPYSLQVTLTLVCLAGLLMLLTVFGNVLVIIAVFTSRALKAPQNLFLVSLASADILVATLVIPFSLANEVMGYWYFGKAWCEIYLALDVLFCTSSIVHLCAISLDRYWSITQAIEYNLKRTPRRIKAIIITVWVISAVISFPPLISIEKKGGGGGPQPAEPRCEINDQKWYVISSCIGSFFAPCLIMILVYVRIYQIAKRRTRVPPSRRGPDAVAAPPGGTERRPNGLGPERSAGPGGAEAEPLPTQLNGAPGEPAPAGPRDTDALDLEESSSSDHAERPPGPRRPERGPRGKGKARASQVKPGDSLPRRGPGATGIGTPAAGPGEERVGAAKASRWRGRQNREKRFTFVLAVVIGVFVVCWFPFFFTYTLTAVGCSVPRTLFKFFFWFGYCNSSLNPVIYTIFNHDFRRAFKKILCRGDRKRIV

[4] = biological target: T3, Muscarinic acetylcholine receptor M2 (Homo sapiens) (UniProt P08172); assay: Inhibition of muscarinergic M2 receptor (unknown origin) at 10 uM relative to control
T3 sequence (whole entry): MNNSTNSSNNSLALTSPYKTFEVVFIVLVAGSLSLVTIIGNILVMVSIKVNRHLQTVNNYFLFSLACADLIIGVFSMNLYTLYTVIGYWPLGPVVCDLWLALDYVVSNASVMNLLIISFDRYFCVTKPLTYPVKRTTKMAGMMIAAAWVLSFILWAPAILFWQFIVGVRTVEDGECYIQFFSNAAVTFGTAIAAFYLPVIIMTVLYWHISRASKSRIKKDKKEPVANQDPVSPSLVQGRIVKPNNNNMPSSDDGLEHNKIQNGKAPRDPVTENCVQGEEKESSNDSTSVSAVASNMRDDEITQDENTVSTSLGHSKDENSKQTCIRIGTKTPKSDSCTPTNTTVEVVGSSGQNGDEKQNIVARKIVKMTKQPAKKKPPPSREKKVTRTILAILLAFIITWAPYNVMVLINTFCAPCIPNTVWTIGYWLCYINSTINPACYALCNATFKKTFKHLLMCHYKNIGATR

Rattus norvegicus = species: Rattus norvegicus; assay: Inhibition of BZP receptor in rat brain at 10 uM relative to control; assay type: tissue-based
[5] = biological target: Mu-type opioid receptor (Homo sapiens) (UniProt P35372); assay: Inhibition of mu opioid receptor (unknown origin) at 10 uM relative to control
[6] = biological target: D(1B) dopamine receptor (Homo sapiens) (UniProt P21918); assay: Inhibition of dopaminergic D5 receptor (unknown origin) at 10 uM relative to control
[7] = biological target: Delta-type opioid receptor (Homo sapiens) (UniProt P41143); assay: Inhibition of delta opioid receptor (unknown origin) at 10 uM relative to control
[8] = biological target: 5-hydroxytryptamine receptor 2A (Homo sapiens) (UniProt P28223); assay: Inhibition of 5-HT2A receptor (unknown origin) at 10 uM relative to control
Homo sapiens = species: Homo sapiens; assay: Inhibition of sigma-2 receptor (unknown origin) at 10 uM relative to control
[9] = biological target: 5-hydroxytryptamine receptor 7 (Homo sapiens) (UniProt P34969); assay: Inhibition of 5-HT7 receptor (unknown origin) at 10 uM relative to control
[10] = Solubility of the compound in water at 300 uM; assay type: physicochemical
How it was run: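 Hydrochloride salts checked for dissolution in water at 300 µM.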

[11] = Toxicity in ip dosed albino Sprague-Dawley rat assessed as behavioral changes measured at 0.25 to 4 hrs; assay type: organism-based; details: in vivo
How it was run: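 Male albino Sprague-Dawley rats given compound intraperitoneally or orally (NINDS ASP); neurological impairment judged from behavioral toxicity effects. Preset screening doses (e.g., 30 mg/kg); for adequately active compounds, TD50 (mg/kg, 95% confidence intervals) derived from dose–effect data at time of peak effect.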

[12] = biological target: T4, 5-hydroxytryptamine receptor 2C (Homo sapiens) (UniProt P28335); assay: Inhibition of 5-HT2C receptor (unknown origin) at 10 uM relative to control
T4 sequence (whole entry): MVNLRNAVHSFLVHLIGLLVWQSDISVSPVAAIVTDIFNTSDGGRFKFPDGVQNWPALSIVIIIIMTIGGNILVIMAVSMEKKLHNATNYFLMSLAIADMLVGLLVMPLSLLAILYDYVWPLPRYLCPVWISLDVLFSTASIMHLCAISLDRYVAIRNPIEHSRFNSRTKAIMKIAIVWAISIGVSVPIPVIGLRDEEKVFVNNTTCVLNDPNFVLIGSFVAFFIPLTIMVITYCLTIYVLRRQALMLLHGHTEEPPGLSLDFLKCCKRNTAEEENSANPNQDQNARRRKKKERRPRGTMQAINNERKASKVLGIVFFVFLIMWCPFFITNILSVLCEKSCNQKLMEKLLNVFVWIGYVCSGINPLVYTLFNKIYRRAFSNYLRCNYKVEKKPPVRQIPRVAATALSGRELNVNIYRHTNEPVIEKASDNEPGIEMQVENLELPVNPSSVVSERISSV

Sequence of D(1B) dopamine receptor (Homo sapiens) (P21918 whole entry): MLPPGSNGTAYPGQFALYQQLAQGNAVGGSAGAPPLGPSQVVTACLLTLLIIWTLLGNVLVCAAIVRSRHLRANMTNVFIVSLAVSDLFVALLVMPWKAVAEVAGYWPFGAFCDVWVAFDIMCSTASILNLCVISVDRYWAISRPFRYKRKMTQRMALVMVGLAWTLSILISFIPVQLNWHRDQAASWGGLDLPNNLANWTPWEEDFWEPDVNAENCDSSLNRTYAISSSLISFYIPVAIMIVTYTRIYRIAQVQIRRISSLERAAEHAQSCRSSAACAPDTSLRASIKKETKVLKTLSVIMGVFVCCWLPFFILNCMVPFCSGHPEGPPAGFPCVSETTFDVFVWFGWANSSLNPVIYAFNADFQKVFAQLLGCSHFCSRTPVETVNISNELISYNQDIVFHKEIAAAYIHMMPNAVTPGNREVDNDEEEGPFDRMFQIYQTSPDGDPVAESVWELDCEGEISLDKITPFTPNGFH
Sequence of Mu-type opioid receptor (Homo sapiens) (P35372 whole entry): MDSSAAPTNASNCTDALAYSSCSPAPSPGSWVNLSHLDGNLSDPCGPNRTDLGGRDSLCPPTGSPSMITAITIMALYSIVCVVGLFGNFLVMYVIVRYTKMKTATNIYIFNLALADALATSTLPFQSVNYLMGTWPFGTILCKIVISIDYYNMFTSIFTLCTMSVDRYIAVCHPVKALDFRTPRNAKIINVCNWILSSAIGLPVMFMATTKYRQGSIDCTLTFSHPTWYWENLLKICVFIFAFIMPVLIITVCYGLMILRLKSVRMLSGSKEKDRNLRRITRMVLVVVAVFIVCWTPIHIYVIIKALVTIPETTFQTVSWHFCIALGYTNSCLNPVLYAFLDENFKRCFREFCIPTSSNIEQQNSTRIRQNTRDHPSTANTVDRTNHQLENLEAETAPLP
Sequence of Kappa-type opioid receptor (Homo sapiens) (P41145 whole entry): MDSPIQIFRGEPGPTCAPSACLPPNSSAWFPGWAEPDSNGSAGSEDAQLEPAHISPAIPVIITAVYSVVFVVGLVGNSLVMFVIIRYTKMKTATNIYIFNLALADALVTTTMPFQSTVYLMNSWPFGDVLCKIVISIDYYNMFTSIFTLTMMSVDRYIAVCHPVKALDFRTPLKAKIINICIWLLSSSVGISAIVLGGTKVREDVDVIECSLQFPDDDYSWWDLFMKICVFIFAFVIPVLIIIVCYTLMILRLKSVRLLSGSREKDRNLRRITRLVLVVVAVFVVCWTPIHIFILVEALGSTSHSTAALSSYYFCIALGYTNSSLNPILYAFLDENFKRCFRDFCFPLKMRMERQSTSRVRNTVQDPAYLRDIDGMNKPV
Sequence of 5-hydroxytryptamine receptor 7 (Homo sapiens) (P34969 whole entry): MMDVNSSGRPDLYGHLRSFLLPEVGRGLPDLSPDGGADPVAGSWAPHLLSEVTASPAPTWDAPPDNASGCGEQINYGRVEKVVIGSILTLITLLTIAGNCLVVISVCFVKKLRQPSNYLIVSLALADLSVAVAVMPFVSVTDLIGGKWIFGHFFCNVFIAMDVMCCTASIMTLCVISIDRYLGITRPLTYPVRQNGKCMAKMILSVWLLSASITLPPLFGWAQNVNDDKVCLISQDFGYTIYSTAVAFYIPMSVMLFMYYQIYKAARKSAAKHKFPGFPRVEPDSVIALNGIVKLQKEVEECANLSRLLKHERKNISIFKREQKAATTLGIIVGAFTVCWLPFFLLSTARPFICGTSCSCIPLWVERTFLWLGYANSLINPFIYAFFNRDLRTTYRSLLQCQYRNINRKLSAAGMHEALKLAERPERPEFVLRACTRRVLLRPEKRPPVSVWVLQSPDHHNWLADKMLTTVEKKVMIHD
Sequence of Delta-type opioid receptor (Homo sapiens) (P41143 whole entry): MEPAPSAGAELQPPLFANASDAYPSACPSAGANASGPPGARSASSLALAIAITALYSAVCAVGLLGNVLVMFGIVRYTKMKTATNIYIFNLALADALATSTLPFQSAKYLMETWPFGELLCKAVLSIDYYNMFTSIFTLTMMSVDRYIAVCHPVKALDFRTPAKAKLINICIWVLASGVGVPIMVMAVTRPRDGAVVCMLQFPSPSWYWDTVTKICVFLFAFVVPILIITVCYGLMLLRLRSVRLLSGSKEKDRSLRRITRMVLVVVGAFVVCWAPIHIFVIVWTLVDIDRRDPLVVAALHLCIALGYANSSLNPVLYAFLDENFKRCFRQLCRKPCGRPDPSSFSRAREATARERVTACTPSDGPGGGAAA
Sequence of 5-hydroxytryptamine receptor 2A (Homo sapiens) (P28223 whole entry): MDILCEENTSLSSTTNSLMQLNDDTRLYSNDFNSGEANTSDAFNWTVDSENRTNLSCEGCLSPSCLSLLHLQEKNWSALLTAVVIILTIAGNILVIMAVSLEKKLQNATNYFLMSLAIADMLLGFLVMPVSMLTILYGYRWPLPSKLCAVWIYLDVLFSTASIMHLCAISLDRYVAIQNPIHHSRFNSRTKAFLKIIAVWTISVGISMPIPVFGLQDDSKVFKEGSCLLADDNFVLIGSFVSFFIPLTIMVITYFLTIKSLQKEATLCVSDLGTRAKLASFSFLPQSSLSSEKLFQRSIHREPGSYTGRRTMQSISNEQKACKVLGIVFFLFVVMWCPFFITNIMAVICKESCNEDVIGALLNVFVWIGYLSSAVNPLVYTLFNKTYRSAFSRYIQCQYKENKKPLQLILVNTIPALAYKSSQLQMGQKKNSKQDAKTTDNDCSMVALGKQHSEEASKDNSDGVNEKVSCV

| Compound | inhibition [1] | inhibition [2] | inhibition [3] | inhibition [4] | inhibition (Rattus norvegicus) | inhibition [5] | inhibition [6] | inhibition [7] | inhibition [8] | inhibition (Homo sapiens) | inhibition [9] | solubility [10] | TD50 [11] | inhibition [12] |
| --- | --- | --- | --- | --- | --- | --- | --- | --- | --- | --- | --- | --- | --- | --- |
| Cl.NCc1ccc(OCc2cccc(Cl)c2)cc1 | 13.9% | 72% | 74% | 13.1% | -4.4% | -2.2% | -1.6% | 17% | 88.2% | 80.5% | -1.9% | soluble | > 30 mg/kg | -4.3% |
| Cl.NCc1ccc(OCc2cccc(F)c2)cc1 | 1.3% | 51.3% | 57.2% | -6% | 25.8% | -8.6% | -0.5% | 18% | 88.6% | 58.4% | 59.1% | soluble | > 30 mg/kg | 41.2% |
| Cl.NCc1ccc(OCc2cccc(OC(F)(F)F)c2)cc1 | 9.8% | 44.3% | 47% | 4.5% | 19.8% | 2.8% | 0.4% | 0.9% | 88% | 87.5% | 43.6% | soluble | > 30 mg/kg | 33% |
| Cl.NCc1ccc(OCc2ccccc2OC(F)(F)F)cc1 | 6.6% | 29.5% | 59.2% | 3.8% | 5.9% | -4.8% | 3.9% | 23% | 73.8% | 89.8% | 38.7% | soluble | – | 39.7% |
| Cl.NCc1ccc(OCc2ccc(OC(F)(F)F)cc2)cc1 | 2.6% | 49.9% | 48.2% | 1.9% | 0.3% | -5.6% | 3.5% | 21% | 94.7% | 86.4% | 29.3% | soluble | > 50 mg/kg | 4.2% |
| Cl.NCc1ccc(OCc2ccccc2)cc1 | 6% | 27.3% | 47.3% | -2.5% | 12.7% | -5.8% | 1.9% | 22% | 76.8% | 56.6% | 56.3% | soluble | > 50 mg/kg | 38.2% |
| Cl.NCc1ccc(OCc2ccccc2F)cc1 | 3.6% | 30.9% | 39% | -7.5% | -1.5% | – | 2.3% | 17% | 75.7% | 71.6% | 43.5% | soluble | > 50 mg/kg | 32.6% |
| Cl.NCc1ccc(OCc2ccc(Cl)cc2)cc1 | 16.6% | 51.6% | 65.9% | 10.9% | 6.5% | -2.3% | 6.4% | 13% | 92.6% | 79.2% | 45.4% | soluble | > 30 mg/kg | 13.2% |
| Cl.NCc1ccc(OCc2ccc(F)cc2)cc1 | 14.2% | 37% | 55.4% | 12.6% | 8.9% | -5.5% | 1% | 17% | 77.1% | 67.6% | 67.7% | soluble | > 30 mg/kg | 11.1% |
